The data set in a line: Toxicity liver stage against HepG2, at 10uM. The settings on record: human, HepG2-A16-CD81EGFP cells; read-out: INHIBITION
Type of data set: cell-based. Also on record: test concentration 10 uM, cell line HepG2-A16-CD81EGFP. In outline:
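Uninfected HepG2-A16-CD81EGFP cells, 3 × 10^3 per well, 1536-well, plated on prespotted compound at 10 μM final, parasite-free screening media added to match infected plates; puromycin 10 μM positive, DMSO 0.5% negative; run in parallel with 48 h PbLuc assay at 37 °C, 5% CO2; viability by CellTiter-Glo luminescence, normalized to controls.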
For the compound `COc1ccccc1CNc1ccc2nncn2n1`, the cytotoxicity at 10 µM was found to be 10.4%.

As for `CCSc1nnc(N2CCN(c3ccccc3)CC2)s1`, the cytotoxicity at 10 µM is -6.67%. Then `O=C(CCCc1ccccc1)Nc1cnc(N2CCOCC2)nc1`, with -13.9%; and `O=C(C[C@@H]1COC[C@H]2CN(Cc3ccsc3)C[C@@H]12)N1CCCC1`, with 1.64%. Then `CCOC1CC2(CCN(C(C)=O)CC2)c2cc(F)ccc21` (stereo not drawn), with -143%; and `CCS(=O)(=O)N1CCOC2(COCCN(c3nccs3)C2)C1` (stereo not drawn), with 7.4%.

As for `COCC1c2nnn(CC3CC3)c2CCN1C(=O)c1cnccn1` (stereo not drawn), the cytotoxicity at 10 µM was -140%. Then `CS(=O)(=O)NC[C@@H]1OC[C@H]2CN(C(=O)c3ccccc3)CC[C@H]21`, with 10.3%; and `Cc1nc(-c2ccccc2F)sc1C(=O)N1CCN(C)CC1`, with 21%. Then `CC[C@H](C)[C@H](NC(=O)Cc1csc(-c2cccc(Cl)c2)n1)C(=O)O`, with -7.48%. For `O=C(NCc1ccccc1)N1CCC2(CC(=O)N(c3ccsc3)C2)C1` (stereo not drawn), the cytotoxicity at 10 µM was -9.64%. With `Cc1nn(C)c2c(NCc3cccnc3)nc(C(C)C)nc12`, the cytotoxicity at 10 µM is 10.5%. As for `COc1cc(NCc2ccncc2)c(-c2nn[nH]n2)cc1OC`, the cytotoxicity at 10 µM is 7.91%.

As to `CC(=O)N1CCCC(Cc2cnc(-n3ccnc3)cn2)C1` (stereo not drawn), the cytotoxicity at 10 µM is -21.7%. Then `O=C(c1cncnc1)N1Cc2ccccc2OC2(CCOCC2)C1`, with -8.46%.

Regarding `CS(=O)(=O)c1ccc(NC(=O)NC2(c3cccc(F)c3)CC2)cc1`, the cytotoxicity at 10 µM is 2.93%. Then `COCCN(C)C(=O)Nc1cc2c(cc1SC)OCCO2`, with 4.69%.

On to `CC(CN1CCOCC1)NC(=O)N1CCN(S(C)(=O)=O)CC1` (stereo not drawn), for which the cytotoxicity at 10 µM is 0.243%. Then `Cc1noc(CNC(=O)NCCc2ccc(Cl)cc2)n1`, with 6.93%. Then `CCc1cc(=O)[nH]c(-c2ccc(NC(C)CN3CCOCC3)nc2)n1` (stereo not drawn), with -145%; and `CC(C)CCOc1ccc(C(C)NC(=O)CSCC(N)=O)cc1` (stereo not drawn), with 10.5%. On to `N#CC1COCCN1S(=O)(=O)c1ccc2ccccc2c1` (stereo not drawn), for which the cytotoxicity at 10 µM turned out to be 6.45%.

Consider `CC(C)C(=O)NS(=O)(=O)CCc1ccccc1`, for which the cytotoxicity at 10 µM was found to be 0.67%.

As to `CC(C)NC(=O)N1CCC[C@H]1C(=O)NCCCc1cnn(C)c1`, the cytotoxicity at 10 µM turned out to be 0.00333%. Then `O=C(NCCOc1ccc(Cl)cn1)Nc1ccccn1`, with 9.05%.

Consider `O=C(CNC(=O)Nc1cccc(-c2nccs2)c1)NCCO`, for which the cytotoxicity at 10 µM was -2.77%. Then `Cc1ccc(-c2cnc(CCC(=O)NCCN3CCOCC3)o2)cc1C`, with 7.36%. Then `CC(C)CCC(=O)Nc1ccc2oc(=O)n(CCN(C)C)c2c1`, with -9.15%; and `NC(=O)CCn1ccc(NC(=O)c2ccc(OCC3CC3)cc2)n1`, with 5.48%. Then `COCc1ccccc1NC(=O)NC(C)c1ccc(C)o1` (stereo not drawn), with 0.205%. Regarding `N#Cc1ccnc(N2CCN(CC(O)c3ccc(F)cc3F)CC2)c1` (stereo not drawn), the cytotoxicity at 10 µM is -0.626%. Then `O=C(c1csc(-c2ccco2)n1)N1CCN2CCCCC2C1` (stereo not drawn), with 5.6%. As for `C=C(C)CN(CC)S(=O)(=O)c1ccccc1C#N`, the cytotoxicity at 10 µM is -17.1%. Then `O=C(Cc1csc(N2CCNC2=O)n1)NC(c1ccccc1)C1CC1` (stereo not drawn), with -136%; and `O=C(CNC(=O)C1CC1)NCCOc1cccc(Cl)c1Cl`, with 5.04%. Turning to `CN1CCN(c2ccc(F)cc2NC(=O)NCC[S+](C)[O-])CC1` (stereo not drawn), the cytotoxicity at 10 µM was -10.7%. On to `Clc1nc2ccccn2c1CNCC1CN(C2CC2)CCO1` (stereo not drawn), for which the cytotoxicity at 10 µM was -3.06%. Then `Cc1cccc(C2(CNC(=O)C(C)NC(N)=O)CCCC2)c1` (stereo not drawn), with 7.19%. Then `COc1cc(C(C#N)NC(=O)CC2=CCCCC2)cc(OC)c1OC` (stereo not drawn), with 3.2%.

In the case of `CC(CNS(=O)(=O)CCCC#N)c1ccsc1` (stereo not drawn), the cytotoxicity at 10 µM amounted to 3.02%.

As to `O=C(CNc1cccc(S(=O)(=O)C(F)F)c1)Nc1ccccc1`, the cytotoxicity at 10 µM is -48.4%. Then `CC(=O)c1ccc(CNC(=O)c2cc(C)nn2C)nc1C`, with 6.21%; and `Cc1nc(CNC(=O)NCC(O)c2cccc(Cl)c2)cs1` (stereo not drawn), with -16.1%; and `CC(CN1CCOCC1)NC(=O)NCc1ccc(Cl)s1` (stereo not drawn), with 1.23%. `CN1CCCCC1c1nc(Cc2cccc(F)c2)no1` (stereo not drawn): the cytotoxicity at 10 µM is -161%. Then `O=C1N(CCc2ccccc2)CCCC12CCN(C(CO)CO)C2` (stereo not drawn), with -3.25%. Then `CC(C)Cc1noc(CN(C)c2ncccn2)n1`, with 5.23%. Turning to `C[C@@H]1CN(C(=O)Cn2ccc3ncccc3c2=O)C[C@H](C)O1`, the cytotoxicity at 10 µM is -5.64%.

As to `COc1ccccc1OCCCc1cccc(C#N)n1`, the cytotoxicity at 10 µM was -5.62%. Then `CCNC(=O)[C@@H]1C[C@@H](N)CN1C(=O)c1cc2ccccc2[nH]1`, with -9.6%.

Consider `CNC(=O)[C@@H]1C[C@H](N)CN1Cc1cc2cc(C)cc(C)c2[nH]c1=O`, for which the cytotoxicity at 10 µM is -1.72%.

Take `O=C1NCCN(CC2CCCCC2)C1CC(=O)N1CCc2n[nH]cc2C1` (stereo not drawn): the cytotoxicity at 10 µM is -3.76%.

`Cc1ccccc1CCC1CCCN(C(=O)Cc2cc(=O)[nH]c(N)n2)C1` (stereo not drawn): the cytotoxicity at 10 µM is 4.6%. Then `CCC[C@@H]1CN(C(=O)CCc2ccco2)C[C@H]1NS(C)(=O)=O`, with -3.73%; and `CCn1ncnc1C(C)Nc1cc(C2CC2)ncn1` (stereo not drawn), with 2.33%; and `CSc1ncccc1C(=O)N1CCC2(CC1)OCCCC2O` (stereo not drawn), with -7.16%. Then `COc1ccccc1OCc1cc(C(=O)N2CC(O)C2)n[nH]1`, with -1.02%; and `Cc1cccc(C(=O)NCc2ccc(CS(N)(=O)=O)cc2)n1`, with -1.07%. Then `Cn1cc(CCN2CCOC(CNc3cccnn3)C2)cn1` (stereo not drawn), with 2.11%.

As for `CC(C)(C)OC(=O)N1CCC(C(=O)NCCNc2ncccn2)CC1`, the cytotoxicity at 10 µM is -10.3%. Then `O=C(NCCNc1ncccn1)C1CCN(C(=O)N2CCCC2)CC1`, with -6.11%; and `CC(O)CN1CCC(CNCc2ccccc2F)CC1` (stereo not drawn), with -11.4%. Then `Cc1noc(C2CCN(C(=O)c3ccc(C(F)(F)F)nc3)CC2)n1`, with -6.16%. Then `Cc1nnc2n1CCN(C(=O)c1cc(Cl)c(Br)[nH]1)C2`, with -4.31%; and `OC(CN1CCC(c2ccn[nH]2)CC1)c1cccc(C(F)(F)F)c1` (stereo not drawn), with -12.1%; and `Cc1cnn(CC2CCCN2C(=O)c2ccccc2-n2cnnn2)c1` (stereo not drawn), with -35.7%.

For the compound `Cc1cccc(-n2ncc(C(=O)NCC3CCS(=O)(=O)C3)c2C)c1` (stereo not drawn), the cytotoxicity at 10 µM was -20.3%.

Regarding `COCCCNC(=O)c1c(C)noc1C(C)C`, the cytotoxicity at 10 µM was -28.2%.

In the case of `CCOc1ncccc1CNC(=O)Nc1ccc(CC)cc1`, the cytotoxicity at 10 µM was -23.7%. For the compound `O=C(CCOc1ccccc1Cl)N1CCN(c2cnccn2)CC1`, the cytotoxicity at 10 µM was -29.2%. Then `Cc1nnc(CN2CCN(C(C)c3nc(C4CC4)no3)CC2)o1` (stereo not drawn), with -10.3%. With `O=c1n(CCSCc2ccccc2Br)nc2ccccn12`, the cytotoxicity at 10 µM was -3.95%. Then `Cc1ccc(NC2CCN(C(=O)c3ccc(Cl)o3)CC2)nn1`, with -0.961%; and `CNc1nc(CNC(=O)Nc2ccccc2-c2noc(C)n2)cs1`, with -6.56%.

For `CC(C)c1nc(CN2CCCN(Cc3nnc(C4CC4)o3)CC2)no1`, the cytotoxicity at 10 µM is -0.794%. Then `CC(NC(N)=O)C(=O)N1CCCN(Cc2nccn2C(C)C)CC1` (stereo not drawn), with 1.95%; and `N#CC1(C(=O)NCC2CCC3(CCNCC3)O2)CC1` (stereo not drawn), with -5.22%; and `Cc1ccc(CN2CCOCC3(CCN(Cc4cccs4)C3)C2)o1` (stereo not drawn), with -5.61%. Then `CC(C)CN1CCC2(CC1)C(=O)Nc1ccc(C(=O)N(C)C)cc12`, with -1.18%. Then `O=C(c1cccnc1)N1CCCC2(CCN(c3ccsc3)C2=O)C1` (stereo not drawn), with -1.29%; and `Cn1cccc1C(=O)N1CCN(Cc2ccncc2)c2ncccc2C1`, with -0.395%; and `COCCN1CC[C@]2(CN(Cc3cccnc3)C[C@H]2C)C1=O`, with -4.66%. For the compound `c1cnc(N2CC[C@@H]3CN(Cc4ccncc4)CCO[C@@H]3C2)nc1`, the cytotoxicity at 10 µM is 5.53%. Then `Cc1nc(CN2CCc3ncnc(C4CCOC4)c3CC2)cs1` (stereo not drawn), with 3.05%. With `Cc1nc(CO[C@@H]2CN(Cc3cccs3)[C@@H]3COC[C@@H]32)cs1`, the cytotoxicity at 10 µM is -0.646%. On to `Cc1nnc(N2CCCC3(CN(c4ccccn4)CCO3)C2)o1` (stereo not drawn), for which the cytotoxicity at 10 µM is -98.8%. Then `c1ccc(OCC2CC3(CCN(c4ncccn4)CC3)CO2)nc1` (stereo not drawn), with 0.485%; and `COCCN1CCC2(CC1)CN(C(C)=O)c1ccc(C)cc12`, with 3.77%; and `COc1ccccc1-c1c[nH]c(C2CCCN2)n1` (stereo not drawn), with 0.276%.

For the compound `Cc1oncc1C(=O)N[C@@H]1CN(c2ncccn2)C[C@@H]2CCCO[C@@H]21`, the cytotoxicity at 10 µM was determined as 6.21%. Then `O=C1COC2(CCN(CC3CC3)CC2)CN1c1cncnc1`, with -1.87%. Then `O=C(O)c1c(-c2cccnc2)ncc2c1CCN(Cc1ccccn1)C2`, with -1.43%; and `O=C(NCC1COCc2c(-c3ccncc3)nnn2C1)[C@H]1CCCO1` (stereo partly drawn), with 1.9%. `CC(C)n1nc(Cn2cccn2)c2c1CN(C1CCOCC1)C2`: the cytotoxicity at 10 µM amounted to 6.98%. Then `Cc1ncnc2c1CCN(Cc1cccs1)CC2`, with 1.17%; and `Cc1ccc(CN2CCC3(CC2)CCN(Cc2ccoc2)CC3)cc1`, with 3.47%. Take `O=C(c1ccoc1)N1CCO[C@]2(CCC[C@H]2COCc2cccnc2)C1`: the cytotoxicity at 10 µM worked out at 4.58%. Then `COc1cccc(-n2cc3[nH]c(=O)n(C(C)C)n3c2=O)c1`, with -7.32%.

Values taken from ChEMBL document CHEMBL4513216, “Probing the Open Global Health Chemical Diversity Library for Multistage-Active Starting Points for Next-Generation Antimalarials” (ACS Infect Dis, 2020).
